# Measurements from ChEMBL document CHEMBL4396947, “Synthesis and characterization of novel isoform-selective IP6K1 inhibitors” (Bioorg Med Chem Lett, 2019).
# pIC50, pKi: −log10 of the molar value.
# Experiments:
# [1] = molecular target: Protein kinase C theta type (Homo sapiens) (UniProt Q04759); assay: Inhibition of recombinant full length human PKCtheta assessed as residual activity at 10 uM using histone H1 as substrate incubated for 40 mins in presence of [gamma-33P]ATP at Km concentration by radiometric assay relative to control
# [2] = molecular target: Serine/threonine-protein kinase mTOR (Homo sapiens) (UniProt P42345); assay: Inhibition of full length recombinant human mTOR assessed as residual activity at 10 uM incubated for 40 mins in presence of [gamma-33P]ATP at Km concentration by radiometric assay relative to control
# [3] = Solubility of compound in pH 7.4 PBS at 100 ug/ml incubated for 2 hrs by LC-MS/MS analysis; format: physicochemical; conditions: buffer, pH 7.4, 2 h
# [4] = molecular target: Mitogen-activated protein kinase kinase kinase 7 (Homo sapiens) (UniProt O43318); assay: Inhibition of recombinant human TAK1 (1 to 303 residues) assessed as residual activity at 10 uM using casein as substrate incubated for 40 mins in presence of [gamma-33P]ATP at Km concentration by radiometric assay relative to control
# [5] = molecular target: CDK2/Cyclin A2 (Homo sapiens) (UniProt P24941+P20248); assay: Inhibition of human full length recombinant CDK2/cyclinA assessed as residual activity at 10 uM using Histone H1 as substrate incubated for 40 mins in presence of [gamma-33P]ATP at Km concentration by radiometric assay relative to control; format: protein-complex assay
# [6] = molecular target: MAP kinase-interacting serine/threonine-protein kinase 2 (Homo sapiens) (UniProt Q9HBH9); assay: Inhibition of full length recombinant human MNK2 assessed as residual activity at 10 uM using myelin basic protein as substrate incubated for 40 mins in presence of [gamma-33P]ATP at Km concentration by radiometric assay relative to control
# [7] = molecular target: Inositol hexakisphosphate kinase 2 (Homo sapiens, UniProt Q9UHH9); assay: Inhibition of IP6K2 (unknown origin) incubated for 30 mins using IP6 as substrate in presence of ATP by ADP-Glo reagent based luminescence assay
# Method in brief: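 Luminescent ADP-Glo Max format adapted for IP6K, with purified enzyme and ATP at 1 mM, which is consumed as the kinase reaction proceeds. IC50 taken from the resulting inhibition data.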
# [8] = molecular target: Cyclin-dependent kinase 1/cyclin B1 (Homo sapiens) (UniProt P06493+P14635); assay: Inhibition of human full length recombinant CDK1/cyclinB assessed as residual activity at 10 uM using Histone H1 as substrate incubated for 40 mins in presence of [gamma-33P]ATP at Km concentration by radiometric assay relative to control; format: protein-complex assay
# [9] = molecular target: Vascular endothelial growth factor receptor 2 (Homo sapiens) (UniProt P35968); assay: Inhibition of human recombinant KDR (790 to end residues) assessed as residual activity at 10 uM using myelin basic protein as substrate incubated for 40 mins in presence of [gamma-33P]ATP at Km concentration by radiometric assay relative to control
# [10] = test system: Glycogen synthase kinase-3 beta (Homo sapiens), P49841 [UNDEFINED MUTATION]; assay: Inhibition of human recombinant GSK3beta H350L mutant (2 to end residues) assessed as residual activity at 10 uM using YRRAAVPPSPSLSR as substrate incubated for 40 mins in presence of [gamma-33P]ATP at Km concentration by radiometric assay relative to control
# [11] = molecular target: PI3-kinase p110-alpha/p85-alpha (Homo sapiens) (UniProt P27986+P42336); assay: Inhibition of recombinant full length human PI3K p110alpha/p85alpha assessed as residual activity at 10 uM incubated for 40 mins using phosphatidylinositol-4,5 bisphosphate as substrate in presence of [gamma-33P]ATP at Km concentration by radiometric assay relative to control; format: protein-complex assay
# [12] = Half life in rat microsomes at 1 uM in presence of NADPH; format: ADME, Microsome
# Homo sapiens [13] = organism: Homo sapiens; assay: Inhibition of recombinant full length human PI3K p120gamma R459Q mutant assessed as residual activity at 10 uM using phosphatidylinositol-4,5 bisphosphate as substrate incubated for 40 mins in presence of [gamma-33P]ATP at Km concentration by radiometric assay relative to control
# [14] = molecular target: Calcium/calmodulin-dependent protein kinase type 1 (Homo sapiens) (UniProt Q14012); assay: Inhibition of human full length recombinant CAMKI assessed as residual activity at 10 uM using KKLRRTLSFAEPG as substrate incubated for 40 mins in presence of [gamma-33P]ATP at Km concentration by radiometric assay relative to control
# [15] = molecular target: Ribosomal protein S6 kinase alpha-4 (Homo sapiens) (UniProt O75676); assay: Inhibition of full length recombinant human MSK2 assessed as residual activity at 10 uM using GRPRTSSFAEGKK as substrate incubated for 40 mins in presence of [gamma-33P]ATP at Km concentration by radiometric assay relative to control
# [16] = molecular target: Insulin-like growth factor 1 receptor (Homo sapiens) (UniProt P08069); assay: Inhibition of human recombinant IGF1R (959 to end residues) assessed as residual activity at 10 uM using KKKSPGEYVNIEF as substrate incubated for 40 mins in presence of [gamma-33P]ATP at Km concentration by radiometric assay relative to control
# [17] = molecular target: Inositol hexakisphosphate kinase 3 (Homo sapiens, UniProt Q96PC2); assay: Inhibition of IP6K3 (unknown origin) in presence of ATP at Km concentration by Cheng-Prusoff equation analysis
# Method in brief: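 Purified IP6K isoforms run in the ADP-Glo Max kinase assay with 1 mM ATP. Measured IC50 values converted to Ki with the Cheng-Prusoff equation.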
# Homo sapiens [18] = organism: Homo sapiens; assay: Selectivity ratio of Ki for IP6K2 (unknown origin) to Ki for IP6K1 (unknown origin)
# Method in brief: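 Purified IP6K1, IP6K2 and IP6K3 were each tested in an ADP-Glo Max luminescence assay optimized for IP6K, with 1 mM ATP consumed as the kinase reaction proceeds. IC50 values from each isoform were converted to Ki with the Cheng-Prusoff equation, and the Ki ratio versus IP6K1 was taken.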
# Homo sapiens [19] = organism: Homo sapiens; assay: Inhibition of recombinant human PRAK 5 R291E mutant assessed as residual activity at 10 uM using KKLRRTLSVA as substrate incubated for 40 mins in presence of [gamma-33P]ATP at Km concentration by radiometric assay relative to control
# [20] = molecular target: 5'-AMP-activated protein kinase catalytic subunit alpha-1 (Homo sapiens) (UniProt Q13131); assay: Inhibition of human full length recombinant AMPKalpha1 assessed as residual activity at 10 uM using AMARAASAAALAR as substrate incubated for 40 mins in presence of [gamma-33P]ATP at Km concentration by radiometric assay relative to control
# [21] = molecular target: Platelet-derived growth factor receptor beta (Homo sapiens) (UniProt P09619); assay: Inhibition of recombinant human PDGFRbeta (557 to end residues) assessed as residual activity at 10 uM using poly (Glu,Tyr) 4:1 as substrate incubated for 40 mins in presence of [gamma-33P]ATP at Km concentration by radiometric assay relative to control
# Chain of Protein kinase C theta type (Homo sapiens) (Q04759 whole entry, looked up): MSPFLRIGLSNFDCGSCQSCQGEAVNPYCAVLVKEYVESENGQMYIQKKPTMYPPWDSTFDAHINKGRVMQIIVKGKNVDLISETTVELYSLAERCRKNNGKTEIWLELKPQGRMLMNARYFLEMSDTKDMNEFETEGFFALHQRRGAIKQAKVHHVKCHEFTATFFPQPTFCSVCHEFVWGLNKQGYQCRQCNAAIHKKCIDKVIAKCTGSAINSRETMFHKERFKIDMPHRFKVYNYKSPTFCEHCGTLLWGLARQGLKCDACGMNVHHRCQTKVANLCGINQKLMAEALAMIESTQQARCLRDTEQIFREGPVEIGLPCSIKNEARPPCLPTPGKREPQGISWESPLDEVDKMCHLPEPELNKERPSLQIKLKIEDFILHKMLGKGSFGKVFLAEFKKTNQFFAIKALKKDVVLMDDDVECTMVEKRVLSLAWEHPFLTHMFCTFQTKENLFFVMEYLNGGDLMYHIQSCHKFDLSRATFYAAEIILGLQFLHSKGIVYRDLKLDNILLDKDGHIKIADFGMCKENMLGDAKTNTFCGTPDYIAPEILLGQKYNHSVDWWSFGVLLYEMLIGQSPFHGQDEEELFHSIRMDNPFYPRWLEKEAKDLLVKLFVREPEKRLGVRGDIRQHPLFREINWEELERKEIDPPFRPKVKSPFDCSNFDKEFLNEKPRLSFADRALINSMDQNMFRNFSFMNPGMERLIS
# Chain of Glycogen synthase kinase-3 beta (Homo sapiens), P49841 [UNDEFINED MUTATION] (P49841 whole entry, looked up, stated change not applied): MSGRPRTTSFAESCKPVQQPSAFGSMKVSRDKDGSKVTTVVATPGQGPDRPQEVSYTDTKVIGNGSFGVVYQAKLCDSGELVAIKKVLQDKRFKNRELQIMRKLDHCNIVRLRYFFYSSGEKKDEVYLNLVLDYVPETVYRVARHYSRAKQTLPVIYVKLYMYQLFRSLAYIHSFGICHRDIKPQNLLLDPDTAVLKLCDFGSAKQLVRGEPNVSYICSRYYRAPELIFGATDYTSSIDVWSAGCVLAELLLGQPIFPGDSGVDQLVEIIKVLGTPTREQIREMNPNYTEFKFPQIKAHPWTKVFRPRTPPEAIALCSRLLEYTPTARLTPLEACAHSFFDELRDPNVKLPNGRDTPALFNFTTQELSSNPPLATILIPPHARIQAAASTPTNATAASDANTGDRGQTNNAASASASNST
# Chain of Cyclin-dependent kinase 1/cyclin B1 (Homo sapiens) (P06493 whole entry, looked up): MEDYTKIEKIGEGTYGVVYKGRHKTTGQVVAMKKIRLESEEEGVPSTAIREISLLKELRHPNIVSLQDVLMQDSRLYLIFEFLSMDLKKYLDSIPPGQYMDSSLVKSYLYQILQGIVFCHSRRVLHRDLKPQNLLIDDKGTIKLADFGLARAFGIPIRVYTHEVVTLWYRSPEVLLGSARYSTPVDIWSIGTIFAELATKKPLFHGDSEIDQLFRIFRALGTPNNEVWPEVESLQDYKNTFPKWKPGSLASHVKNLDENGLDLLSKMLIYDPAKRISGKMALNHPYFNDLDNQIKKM
# Chain of Cyclin-dependent kinase 1/cyclin B1 (Homo sapiens) (P14635 whole entry, looked up): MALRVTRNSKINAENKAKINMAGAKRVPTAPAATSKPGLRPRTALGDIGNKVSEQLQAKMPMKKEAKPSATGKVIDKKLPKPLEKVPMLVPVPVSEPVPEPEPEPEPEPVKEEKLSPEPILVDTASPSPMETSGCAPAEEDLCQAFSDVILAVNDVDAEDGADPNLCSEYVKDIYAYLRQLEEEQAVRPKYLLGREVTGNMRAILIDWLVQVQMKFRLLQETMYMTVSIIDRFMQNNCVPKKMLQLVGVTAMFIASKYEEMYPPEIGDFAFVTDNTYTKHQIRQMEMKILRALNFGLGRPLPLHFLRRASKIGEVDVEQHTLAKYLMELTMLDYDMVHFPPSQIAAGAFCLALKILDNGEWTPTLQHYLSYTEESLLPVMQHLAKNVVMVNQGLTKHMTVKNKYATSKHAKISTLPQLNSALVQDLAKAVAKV
# Chain of Mitogen-activated protein kinase kinase kinase 7 (Homo sapiens) (O43318 whole entry, the tested form may be a part): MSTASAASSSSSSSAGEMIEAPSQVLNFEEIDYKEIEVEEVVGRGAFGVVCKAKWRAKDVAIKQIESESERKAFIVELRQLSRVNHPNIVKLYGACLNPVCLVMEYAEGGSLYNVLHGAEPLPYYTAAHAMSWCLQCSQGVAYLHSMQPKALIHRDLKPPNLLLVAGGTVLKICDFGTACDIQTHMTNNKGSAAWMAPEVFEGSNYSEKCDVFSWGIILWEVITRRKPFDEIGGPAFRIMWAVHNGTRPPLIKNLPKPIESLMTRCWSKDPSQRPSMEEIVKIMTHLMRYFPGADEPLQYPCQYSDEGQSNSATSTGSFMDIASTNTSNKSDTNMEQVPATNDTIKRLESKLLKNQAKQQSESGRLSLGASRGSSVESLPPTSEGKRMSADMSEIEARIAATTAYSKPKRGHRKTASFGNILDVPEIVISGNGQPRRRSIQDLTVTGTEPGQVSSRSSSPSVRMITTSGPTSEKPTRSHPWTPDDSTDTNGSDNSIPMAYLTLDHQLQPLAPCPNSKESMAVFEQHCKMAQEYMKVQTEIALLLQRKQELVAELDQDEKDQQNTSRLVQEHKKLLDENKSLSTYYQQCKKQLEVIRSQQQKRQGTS
# Chain of Ribosomal protein S6 kinase alpha-4 (Homo sapiens) (O75676 whole entry, looked up): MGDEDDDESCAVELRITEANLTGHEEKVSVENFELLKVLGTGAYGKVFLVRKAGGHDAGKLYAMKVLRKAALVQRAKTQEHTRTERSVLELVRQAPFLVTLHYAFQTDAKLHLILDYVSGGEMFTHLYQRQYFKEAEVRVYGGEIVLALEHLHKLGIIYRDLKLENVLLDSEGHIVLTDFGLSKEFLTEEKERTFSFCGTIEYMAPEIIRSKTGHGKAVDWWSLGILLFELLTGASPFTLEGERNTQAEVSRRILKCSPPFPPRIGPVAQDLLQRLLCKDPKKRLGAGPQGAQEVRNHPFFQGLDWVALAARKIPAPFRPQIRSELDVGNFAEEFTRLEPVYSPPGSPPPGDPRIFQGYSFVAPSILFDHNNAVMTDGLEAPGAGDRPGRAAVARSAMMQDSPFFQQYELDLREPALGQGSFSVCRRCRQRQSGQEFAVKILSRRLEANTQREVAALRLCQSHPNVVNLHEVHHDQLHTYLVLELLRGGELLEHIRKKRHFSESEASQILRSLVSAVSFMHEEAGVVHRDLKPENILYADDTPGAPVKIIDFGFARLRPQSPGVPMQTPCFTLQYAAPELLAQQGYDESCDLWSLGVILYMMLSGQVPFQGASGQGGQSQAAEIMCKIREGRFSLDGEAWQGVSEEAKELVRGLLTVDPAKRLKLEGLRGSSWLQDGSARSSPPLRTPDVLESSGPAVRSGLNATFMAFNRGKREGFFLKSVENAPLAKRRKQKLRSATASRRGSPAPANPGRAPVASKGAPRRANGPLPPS
# Chain of 5'-AMP-activated protein kinase catalytic subunit alpha-1 (Homo sapiens) (Q13131 whole entry, looked up): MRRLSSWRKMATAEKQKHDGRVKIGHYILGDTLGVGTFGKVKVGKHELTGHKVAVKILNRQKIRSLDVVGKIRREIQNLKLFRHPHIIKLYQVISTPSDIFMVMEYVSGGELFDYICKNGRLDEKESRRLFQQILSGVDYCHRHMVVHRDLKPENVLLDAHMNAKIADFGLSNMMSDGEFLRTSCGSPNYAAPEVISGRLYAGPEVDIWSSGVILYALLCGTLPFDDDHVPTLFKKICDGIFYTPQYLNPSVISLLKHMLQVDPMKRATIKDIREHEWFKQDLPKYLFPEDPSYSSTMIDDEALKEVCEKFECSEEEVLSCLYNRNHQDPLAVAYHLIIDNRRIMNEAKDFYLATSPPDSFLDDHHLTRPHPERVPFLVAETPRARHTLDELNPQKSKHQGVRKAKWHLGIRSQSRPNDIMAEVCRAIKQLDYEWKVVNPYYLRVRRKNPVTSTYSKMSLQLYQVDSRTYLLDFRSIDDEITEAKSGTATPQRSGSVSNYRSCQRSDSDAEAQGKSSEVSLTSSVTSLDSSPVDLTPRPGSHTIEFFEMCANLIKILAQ
# Chain of Inositol hexakisphosphate kinase 3 (Q96PC2 whole entry, canonical isoform): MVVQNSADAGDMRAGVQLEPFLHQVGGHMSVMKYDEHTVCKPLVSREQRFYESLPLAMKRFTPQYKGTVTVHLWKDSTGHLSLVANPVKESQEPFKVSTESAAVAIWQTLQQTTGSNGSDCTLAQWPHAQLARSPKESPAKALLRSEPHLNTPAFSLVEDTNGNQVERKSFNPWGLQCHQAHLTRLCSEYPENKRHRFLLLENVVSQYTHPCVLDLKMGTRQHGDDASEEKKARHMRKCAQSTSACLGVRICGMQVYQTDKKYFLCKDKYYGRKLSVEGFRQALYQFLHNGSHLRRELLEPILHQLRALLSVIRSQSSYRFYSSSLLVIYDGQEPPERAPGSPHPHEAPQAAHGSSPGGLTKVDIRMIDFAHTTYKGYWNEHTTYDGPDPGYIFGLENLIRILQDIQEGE
# Chain of MAP kinase-interacting serine/threonine-protein kinase 2 (Homo sapiens) (Q9HBH9 whole entry, looked up): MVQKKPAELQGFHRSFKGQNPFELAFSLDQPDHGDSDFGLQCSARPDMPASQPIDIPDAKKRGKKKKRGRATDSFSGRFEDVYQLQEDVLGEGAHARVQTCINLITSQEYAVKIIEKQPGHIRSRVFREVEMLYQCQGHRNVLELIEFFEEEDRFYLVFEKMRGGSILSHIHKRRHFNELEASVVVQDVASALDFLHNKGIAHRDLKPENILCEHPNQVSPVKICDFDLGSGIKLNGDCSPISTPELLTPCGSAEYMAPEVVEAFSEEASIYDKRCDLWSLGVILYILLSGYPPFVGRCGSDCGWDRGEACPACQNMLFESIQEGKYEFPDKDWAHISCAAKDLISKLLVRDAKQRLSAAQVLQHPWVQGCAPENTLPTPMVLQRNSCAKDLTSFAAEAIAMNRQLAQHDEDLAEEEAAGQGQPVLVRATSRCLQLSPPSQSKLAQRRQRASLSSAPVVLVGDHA
smiles,measurement,setting,value
COc1ccc2c(CCNc3nc(NCc4ccc(=O)[nH]c4)c4nc[nH]c4n3)c[nH]c2c1,Activity,[1],87%
same,Activity,[2],85%
same,solubility,[3],51 µg/mL
same,Activity,[4],66%
same,Activity,[5],90%
same,Activity,[6],76%
same,pIC50,[7],4.70
same,Activity,[8],83%
same,Activity,[9],60%
same,Activity,[10],63%
same,Activity,[11],99%
same,t1/2,[12],38 min
same,Activity,Homo sapiens [13],94%
same,Activity,[14],77%
same,Activity,[15],96%
same,Activity,[16],86%
same,pKi,[17],5.02
same,Ratio Ki,Homo sapiens [18],24.4
same,Activity,Homo sapiens [19],87%
same,Activity,[20],97%
same,Activity,[21],101%
